# Assay results: ChEMBL document CHEMBL1156445, “The rapamycin-binding domain of the protein kinase mammalian target of rapamycin is a destabilizing domain” (J Biol Chem, 2007)
# Activity calls are given as the source filed them. The calls are words filed in the database; no cut-off is given here.
# Legend:
# Format in all cases: cell-based
# [1] = Activation of FKBP12-rapamycin binding domain I2017V E2033G stop codon mutant in african green monkey COS1 cells after 16 hrs assessed as induction of secreted alkaline phosphatase expression assay; details: COS-1, 16 h
# Method in brief: (§1)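 COS-1 cells co-transfected by electroporation with Gal4BD-FKBP (pBJ5-GF3E), VP16AD-FRB (pBJ5-FRBVE, wild-type or mutant FRB) and SeAP reporter (pG5IL2SX). Cells treated in quadruplicate for 16 h with iRap (0.5-500 nM) or rapamycin (0.05-50 nM). SeAP read as fluorescence from methylumbelliferylphosphate substrate. EC50 derived from curve fits of mean (±SEM).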
# [2] = Activation of FKBP12-rapamycin binding domain A2020V I2021T D2096G stop codon mutant in african green monkey COS1 cells after 16 hrs assessed as induction of secreted alkaline phosphatase expression assay; details: COS-1, 16 h; method in brief: as §1
# [3] = Activation of FKBP12-rapamycin binding domain I2021T M2058V G2061D K2066R K2090R S2091L stop codon mutant in african green monkey COS1 cells after 16 hrs assessed as induction of secreted alkaline phosphatase expression assay; details: COS-1, 16 h; method in brief: as §1
# [4] = Activation of FKBP12-rapamycin binding domain mutant in african green monkey COS1 cells after 16 hrs assessed as induction of secreted alkaline phosphatase expression assay; details: COS-1, 16 h; method in brief: as §1
# [5] = Activation of FKBP12-rapamycin binding domain I2021V stop codon mutant in african green monkey COS1 cells after 16 hrs assessed as induction of secreted alkaline phosphatase expression assay; details: COS-1, 16 h; method in brief: as §1
# NIH3T3 [6] = test: Effect on stability of FKBP12-rapamycin binding domain N2043S stop codon mutant expressed in mouse NIH3T3 cells assessed as increase in yellow fluorescent protein fluorescence level at 1 uM after 24 hrs by flow cytometry
# Method in brief: (§2)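 FRB (mTOR residues 2015-2114, wild-type or mutant) fused to N-terminus of YFP in pBMN. NIH3T3 cells stably transduced with retrovirus from ΦNX cells; 293T cells transiently transfected (wild-type only). Cells mock-treated or given 1 μM iRap for 24 h, then trypsinized, PBS-washed and analysed by flow cytometry (10,000 events). Mean fluorescence intensity, triplicate.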
# NIH3T3 [7] = test: Effect on stability of wild-type FKBP12-rapamycin binding domain protein expressed in mouse NIH3T3 cells assessed as increase in yellow fluorescent protein fluorescence level at 1 uM after 24 hrs by flow cytometry; method in brief: as §2
# [8] = Activation of FKBP12-rapamycin binding domain R2110 mutant in african green monkey COS1 cells after 16 hrs assessed as induction of secreted alkaline phosphatase expression assay; details: COS-1, 16 h; method in brief: as §1
# NIH3T3 [9] = test: Effect on stability of wild-type FKBP12-rapamycin binding domain protein expressed in mouse NIH3T3 cells assessed as increase in yellow fluorescent protein fluorescence level at 10 nM after 24 hrs by flow cytometry
# Method in brief: (§3)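 NIH3T3 cells stably transduced with wtFRB-YFP, treated with iRap (10 nM to 10 μM). YFP fluorescence monitored by flow cytometry over 24 h, 10,000 events per sample. Mean fluorescence intensity expressed relative to the overall highest value; duplicate.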
# [10] = Activation of FKBP12-rapamycin binding domain I2021T W2023R K2045L S2112P stop codon mutant in african green monkey COS1 cells after 16 hrs assessed as induction of secreted alkaline phosphatase expression assay; details: COS-1, 16 h; method in brief: as §1
# [11] = Activation of FKBP12-rapamycin binding domain stop codon>Leu mutant in african green monkey COS1 cells after 16 hrs assessed as induction of secreted alkaline phosphatase expression assay; details: COS-1, 16 h; method in brief: as §1
# [12] = Activation of FKBP12-rapamycin binding domain I2021T A2100V stop codon mutant in african green monkey COS1 cells after 16 hrs assessed as induction of secreted alkaline phosphatase expression assay; details: COS-1, 16 h; method in brief: as §1
# [13] = Activation of FKBP12-rapamycin binding domain K2066R D2077G stop codon mutant in african green monkey COS1 cells after 16 hrs assessed as induction of secreted alkaline phosphatase expression assay; details: COS-1, 16 h; method in brief: as §1
# NIH3T3 [14] = test: Effect on stability of FKBP12-rapamycin binding domain K2066R D2077G stop codon mutant expressed in mouse NIH3T3 cells assessed as increase in yellow fluorescent protein fluorescence level at 1 uM after 24 hrs by flow cytometry; method in brief: as §2
# [15] = Activation of FKBP12-rapamycin binding domain H2024R stop codon mutant protein in african green monkey COS1 cells after 16 hrs assessed as induction of secreted alkaline phosphatase expression assay; details: COS-1, 16 h; method in brief: as §1
# [16] = Activation of FKBP12-rapamycin binding domain C2085R stop codon mutant in african green monkey COS1 cells after 16 hrs assessed as induction of secreted alkaline phosphatase expression assay; details: COS-1, 16 h; method in brief: as §1
# [17] = Activation of FKBP12-rapamycin binding domain T2064I Y2074H K2090R stop codon mutant in african green monkey COS1 cells after 16 hrs assessed as induction of secreted alkaline phosphatase expression assay; details: COS-1, 16 h; method in brief: as §1
# [18] = Activation of FKBP12-rapamycin binding domain I2021T E2029G L2037S stop codon mutant in african green monkey COS1 cells after 16 hrs assessed as induction of secreted alkaline phosphatase expression assay; details: COS-1, 16 h; method in brief: as §1
# [19] = Activation of FKBP12-rapamycin binding domain N2043S stop codon mutant in african green monkey COS1 cells after 16 hrs assessed as induction of secreted alkaline phosphatase expression assay; details: COS-1, 16 h; method in brief: as §1
# [20] = Activation of FKBP12-rapamycin binding domain I2021T K2045E E2049G M2057T E2083K stop codon mutant in african green monkey COS1 cells after 16 hrs assessed as induction of secreted alkaline phosphatase expression assay; details: COS-1, 16 h; method in brief: as §1
# NIH3T3 [21] = test: Effect on stability of FKBP12-rapamycin binding domain T2068S E2080G stop codon mutant expressed in mouse NIH3T3 cells assessed as increase in yellow fluorescent protein fluorescence level at 1 uM after 24 hrs by flow cytometry; method in brief: as §2
# [22] = Activation of FKBP12-rapamycin binding domain M2026V E2049G stop codon mutant in african green monkey COS1 cells after 16 hrs assessed as induction of secreted alkaline phosphatase expression assay; details: COS-1, 16 h; method in brief: as §1
# 293T = test: Effect on stability of wild-type FKBP12-rapamycin binding domain protein expressed in human 293T cells assessed as increase in yellow fluorescent protein fluorescence level at 1 uM after 24 hrs by flow cytometry; method in brief: as §2
# [23] = Activation of wild-type FKBP12-rapamycin binding domain protein in african green monkey COS1 cells after 16 hrs assessed as induction of secreted alkaline phosphatase expression assay; details: COS-1, 16 h; method in brief: as §1
# [24] = Activation of FKBP12-rapamycin binding domain S2069P stop codon mutant in african green monkey COS1 cells after 16 hrs assessed as induction of secreted alkaline phosphatase expression assay; details: COS-1, 16 h; method in brief: as §1
# [25] = Activation of FKBP12-rapamycin binding domain S2069P M2079I stop codon mutant in african green monkey COS1 cells after 16 hrs assessed as induction of secreted alkaline phosphatase expression assay; details: COS-1, 16 h; method in brief: as §1
# [26] = Activation of FKBP12-rapamycin binding domain T2068S E2080G stop codon mutant in african green monkey COS1 cells after 16 hrs assessed as induction of secreted alkaline phosphatase expression assay; details: COS-1, 16 h; method in brief: as §1
# NIH3T3 [27] = test: Effect on stability of FKBP12-rapamycin binding domain H2024R stop codon mutant expressed in mouse NIH3T3 cells assessed as increase in yellow fluorescent protein fluorescence level at 1 uM after 24 hrs by flow cytometry; method in brief: as §2
# NIH3T3 [28] = test: Effect on stability of wild-type FKBP12-rapamycin binding domain protein expressed in mouse NIH3T3 cells assessed as increase in yellow fluorescent protein fluorescence level at 100 nM after 24 hrs by flow cytometry; method in brief: as §3
# [29] = Activation of FKBP12-rapamycin binding domain E2067G stop codon mutant in african green monkey COS1 cells after 16 hrs assessed as induction of secreted alkaline phosphatase expression assay; details: COS-1, 16 h; method in brief: as §1
# NIH3T3 [30] = test: Effect on stability of wild-type FKBP12-rapamycin binding domain protein expressed in mouse NIH3T3 cells assessed as increase in yellow fluorescent protein fluorescence level at 10 uM after 24 hrs by flow cytometry; method in brief: as §3
compound,measurement,setting,value
CO[C@@H]1C[C@H](C[C@@H](C)[C@@H]2CC(=O)[C@H](C)/C=C(\C)[C@@H](O)[C@@H](OC)C(=O)[C@H](C)C[C@H](C)/C=C/C=C/C=C(\C)[C@@H](c3[nH]c4ccccc4c3C)C[C@@H]3CC[C@@H](C)[C@@](O)(O3)C(=O)C(=O)N3CCCC[C@H]3C(=O)O2)CC[C@H]1O,EC50,[1],23 nM
same,EC50,[2],41.7 nM
same,EC50,[3],100 nM
same,EC50,[4],32.6 nM
same,EC50,[5],28.1 nM
same,Activity,NIH3T3 [6],8
same,Activity,NIH3T3 [7],10
same,EC50,[8],250 nM
same,Activity,NIH3T3 [9],Active
same,EC50,[10],31.4 nM
same,EC50,[11],26 nM
same,EC50,[12],67.4 nM
same,EC50,[13],20.4 nM
same,Activity,NIH3T3 [14],7
same,EC50,[15],14.4 nM
same,EC50,[16],33.4 nM
same,EC50,[17],22.1 nM
same,EC50,[18],88.8 nM
same,EC50,[19],24.9 nM
same,EC50,[20],29.7 nM
same,Activity,NIH3T3 [21],5
same,EC50,[22],39 nM
same,Activity,293T,Active
same,EC50,[23],20.5 nM
same,EC50,[24],42.7 nM
same,EC50,[25],39.1 nM
same,EC50,[26],19.3 nM
same,Activity,NIH3T3 [27],4
same,Activity,NIH3T3 [28],Active
same,EC50,[29],45.1 nM
same,Activity,NIH3T3 [30],Active
